Laboratory results from ChEMBL document CHEMBL4393705, “New chalcone-sulfonamide hybrids exhibiting anticancer and antituberculosis activity” (Eur J Med Chem, 2019).

Experiments:
Assay type in all cases: functional
ACHN = test: Anticancer activity against human ACHN cells assessed as cell growth inhibition measured after 48 hrs by SRB assay; conditions: for CC50: read-out: LC50 (the source's name)
In short: (§1)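 NCI-60 five-dose screen at 100, 10, 1.0, 0.1 and 0.01 µM final. Cells in RPMI-1640 with 5% FBS and 2 mM glutamine were seeded 24 h ahead at 37°C, 5% CO2. Compound exposure was 48 h, followed by TCA fixation and SRB staining, read at 515 nm. GI50 is the concentration giving 50% lower net protein increase than control, using time-zero plates.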

HCT-116 [1] = test: Anticancer activity against human HCT116 cells assessed as cell growth inhibition measured after 48 hrs by SRB assay; conditions: HCT-116, 48 h; in short: as §1
HOP-62 = test: Anticancer activity against human HOP62 cells assessed as cell growth inhibition measured after 48 hrs by SRB assay; conditions: HOP-62, 48 h; in short: as §1
K562 = test: Anticancer activity against human K562 cells assessed as tumour cell growth at 10 uM after 48 hrs by SRB assay relative to control
In short: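 NCI 60-line primary screen at a single 10 μM dose in RPMI-1640 with 5% FBS and 2 mM L-glutamine. Cells were preincubated 24 h at 37 °C in 5% CO₂, with time-zero plates fixed with TCA. Compounds (DMSO, diluted in gentamicin medium) were incubated 48 h, then cells TCA-fixed and stained with 0.4% SRB (A515). Growth percent was derived from time-zero, control and treated absorbances.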

Hs-578T = test: Anticancer activity against human Hs578T cells assessed as cell growth inhibition measured after 48 hrs by SRB assay; in short: as §1
U-251 = test: Anticancer activity against human U251 cells assessed as increase in cell death at 10 uM after 48 hrs by SRB assay relative to control
In short: (§2)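 NCI single-dose screen at 10 µM. Cells in RPMI-1640 with 5% FBS and 2 mM L-glutamine, preincubated 24 h, then exposed 48 h at 37°C, 5% CO2. Protein measured by TCA fixation and SRB staining, absorbance 515 nm. Growth percent is calculated against time-zero and untreated control plates; negative values indicate net cell loss.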

SN12C = test: Anticancer activity against human SN12C cells assessed as cell growth inhibition measured after 48 hrs by SRB assay
In short: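 NCI 60-cell screen, five-dose mode at 100, 10, 1.0, 0.1 and 0.01 µM. Cells grown in RPMI-1640 with 5% FBS and 2 mM L-glutamine, seeded and held 24 h at 37°C, 5% CO2, then exposed for 48 h. Fixed with cold TCA (10% final), stained with 0.4% SRB and read at 515 nm. Time-zero plates were used. GI50 is the concentration giving 50% lower net protein increase than control.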

SF-539 = test: Anticancer activity against human SF539 cells assessed as increase in cell death at 10 uM after 48 hrs by SRB assay relative to control; in short: as §2
MDA-MB-435 = test: Anticancer activity against human MDA-MB-435 cells assessed as cell growth inhibition measured after 48 hrs by SRB assay; conditions: MDA-MB-435, 48 h; in short: as §1
786-0 [2] = test: Anticancer activity against human 786-O cells assessed as cell growth inhibition measured after 48 hrs by SRB assay; conditions: 786-0, 48 h; for CC50: read-out: LC50 (the source's name); in short: as §1
PC-3 = test: Anticancer activity against human PC3 cells assessed as increase in cell death at 10 uM after 48 hrs by SRB assay relative to control
In short: (§3)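 NCI-60 single-dose screen at 10 µM in RPMI-1640 with 5% FBS and 2 mM glutamine. Exposure was 48 h at 37°C, 5% CO2, with time-zero plates fixed at dosing. Read-out was TCA fixation and SRB at 515 nm. Growth percent = (Ti−Tz)/Tz×100 where Ti<Tz, so negative values mean net cell loss.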

M14 = test: Anticancer activity against human M14 cells assessed as increase in cell death at 10 uM after 48 hrs by SRB assay relative to control; in short: as §3
RPMI-8226 = test: Anticancer activity against human RPMI8226 cells assessed as increase in cell death at 10 uM after 48 hrs by SRB assay relative to control; in short: as §3
HOP-92 = test: Anticancer activity against human HOP92 cells assessed as increase in cell death at 10 uM after 48 hrs by SRB assay relative to control; in short: as §3
786-0 [3] = test: Anticancer activity against human 786-O cells assessed as increase in cell death at 10 uM after 48 hrs by SRB assay relative to control; in short: as §3
HCT-116 [4] = test: Anticancer activity against human HCT116 cells assessed as increase in cell death at 10 uM after 48 hrs by SRB assay relative to control; in short: as §3

## COc1ccc(C(=O)/C=C/c2ccc(Cl)cc2)cc1S(=O)(=O)Nc1c(N)nc(SC)[nH]c1=O
ACHN
  GI50: 3.23 µM
  CC50: 36.5 µM
HCT-116 [1]
  GI50: 1.56 µM
  LC50 (concentration killing 50% of cells present at start): 5.55 µM
HOP-62
  GI50: 1.81 µM
  LC50: 8.7 µM
K562
  Activity: 3.84%
Hs-578T
  GI50: 3.56 µM
  LC50: > 100 µM
U-251
  Activity: 4.2%
SN12C
  GI50: 3.45 µM
  LC50 (concentration giving 50% net cell kill): 73.4 µM
SF-539
  Activity: 5.49%
MDA-MB-435
  GI50: 2.95 µM
  LC50 (concentration killing 50% of cells present at time zero): 48 µM
786-0 [2]
  GI50: 1.95 µM
  CC50: 8.74 µM

## COc1ccc(C(=O)/C=C/c2ccc(Cl)cc2)cc1S(N)(=O)=O
ACHN
  GI50: 1.94 µM
  CC50: 8.75 µM
HCT-116 [1]
  GI50: 1.36 µM
  LC50 (concentration killing 50% of cells present at start): 5.36 µM
HOP-62
  GI50: 2.51 µM
  LC50: 31.2 µM
PC-3
  Activity: 55.63%
Hs-578T
  GI50: 3.28 µM
  LC50: > 100 µM
M14
  Activity: 57.32%
RPMI-8226
  Activity: 31.74%
HOP-92
  Activity: 26.57%
SN12C
  GI50: 2.72 µM
  LC50 (concentration giving 50% net cell kill): 31.5 µM
786-0 [3]
  Activity: 30.67%
HCT-116 [4]
  Activity: 78.33%
MDA-MB-435
  GI50: 4.34 µM
  LC50 (concentration killing 50% of cells present at time zero): 41.6 µM
786-0 [2]
  GI50: 1.74 µM
  CC50: 7.82 µM
